The list is not random: actives were taken first. Their share in the collection is about 4.9%.
PHOSPHO1 inh – PubChem AID 1565; inhibition, % at 13.3 µM; Phosphoethanolamine/phosphocholine phosphatase (Homo sapiens), Q8TCT1; 290,000 tested, 1.1% active; recombinant PHOSPHO1, absorbance phosphatase assay; in the data active = inhibition above about 60%
CHT inh – inhibitors of human choline transporter CHT | CHT-expressing cells, membrane potential dye, choline response; hits give low values | B-score at 10 µM | 310,000 tested, 0.86% active | High affinity choline transporter 1 (Homo sapiens), Q9GZV3;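 active = B-score over 3 SD under the library average, and starting fluorescence ratio not unusually high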;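 note: choline stimulus applied at its EC90 after an EC20 pre-addition; B-score computed on integrated fluorescence ratio after choline addition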
Target sequence (Q9GZV3 whole entry, looked up): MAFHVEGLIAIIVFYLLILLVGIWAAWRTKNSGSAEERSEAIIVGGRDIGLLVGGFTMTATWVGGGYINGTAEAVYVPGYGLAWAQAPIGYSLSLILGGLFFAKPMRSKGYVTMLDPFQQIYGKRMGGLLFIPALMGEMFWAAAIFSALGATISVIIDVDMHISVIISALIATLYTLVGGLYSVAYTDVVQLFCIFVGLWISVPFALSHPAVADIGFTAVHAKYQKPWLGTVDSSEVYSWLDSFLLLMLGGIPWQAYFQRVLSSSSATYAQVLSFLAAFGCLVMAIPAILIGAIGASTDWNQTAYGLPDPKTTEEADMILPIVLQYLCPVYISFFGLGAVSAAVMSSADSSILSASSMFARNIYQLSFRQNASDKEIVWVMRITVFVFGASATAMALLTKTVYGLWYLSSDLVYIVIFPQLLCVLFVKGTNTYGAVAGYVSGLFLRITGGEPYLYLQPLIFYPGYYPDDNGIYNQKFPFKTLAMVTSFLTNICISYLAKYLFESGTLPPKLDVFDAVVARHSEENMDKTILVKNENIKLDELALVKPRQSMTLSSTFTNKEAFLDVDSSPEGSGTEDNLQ
HSF1 inh – HSF1 inhibitors in luciferase reporter cells, primary screen, cell-based, NIH3T3, luminescence. NIH3T3-HGL HSE-luciferase, MG132-induced, luminescence 8 h; hits give low values. activity change, negative = inhibition, % at 7.5 µM (by protocol). 300,000 tested, 0.77% active;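 active = more than half of replicate wells show activity change below -50%, luminescence cut by over half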;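 note: luciferase reports HSF-1 transcriptional activity via heat shock element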
CHT PAM – CHT positive allosteric modulators, primary screen, cell-based, membrane potential dye, choline EC20; High affinity choline transporter 1 (Homo sapiens), Q9GZV3; CHT-expressing cells; hits give high values; LV-AA mutant CHT in HEK293 cells; B-score at 10 µM; 310,000 tested, 0.49% active; AID 488977, 2010;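 active = initial fluorescence not abnormally high and integrated response B-score, plate-corrected, over 3 SD above library mean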
Lipid droplet – inhibitors of hepatocyte lipid droplet formation, primary screen, imaging, high-throughput imaging, BODIPY stain. AID 1656, 2009. 240,000 tested, 0.4% active. inhibition, % at 6.5 µM. AML12 mouse hepatocytes, oleate lipid droplets;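 active = lipid droplet intensity inhibited by at least 50%, with more than 500 cells counted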
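Technique: fluorescence imaging, 20x objective, two fields per well / Assay system: AML12 hepatocytes (mouse) / Measure: % inhibition of lipid droplet signal / Doses: 6.5 µM single-point dosing / Incubation: overnight exposure / Reagent: 100 µM oleic acid challenge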
HSF1 activator – HSF-1 activators, primary screen, NIH3T3-HGL cells, MG132 stress, luminescence, single point | activation, % at 9 µM | 300,000 tested, 1.7% active | NIH3T3-HGL HSF-1 luciferase reporter, 8 h; 100% = twice DMSO control signal;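 active = mean replicate activation of at least 50% with a set share of replicates each reaching 50%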
Large screens that a line does not name were inactive.

CC(C)CCNC(=O)NC(=O)COC(=O)CNC(=O)C1CCCCC1	none
Cc1ccc(S(=O)(=O)N2CCN(C(=O)CSc3ccc(Cl)cc3)CC2)cc1	HSF1 activator 75
Cc1ccc(N2CCN(/N=C/C(Cl)=C/c3ccccc3)CC2)cc1	none
Cc1ccc(-c2cnc(SCC(=O)N3CCCc4ccccc43)n2C)cc1	PHOSPHO1 inh 77 (no result: HSF1 inh, Lipid droplet, HSF1 activator)
Cn1c(NCc2ccc(Cl)cc2)nc2ccccc21	HSF1 activator 54.2
O=C(N/N=C/C(Br)=C/c1ccccc1)c1ccccc1F	HSF1 activator 250
CCC(c1nnnn1CCc1ccccc1)N(Cc1ccco1)Cc1cc2c(C)ccc(C)c2[nH]c1=O (configuration not stated)	HSF1 activator 128 (no result: Lipid droplet)
COc1ccc(Cl)c2c1[nH]c1nc(SCc3ccccn3)nnc12	HSF1 activator 103.4
CC(=O)Nc1ccc2c(c1)C(C)(C)C(C)N2C (configuration not stated)	none
Cc1nnsc1S(=O)c1ccc(Cl)cc1 (configuration not stated)	none (no result: Lipid droplet)
Cc1ccc(C(=O)NCC(=O)NCC(=O)OCC(=O)c2ccc(F)cc2)cc1	HSF1 inh -61.8
COC1(OC)C(/C=C/c2ccc(C)cc2)C(C#N)(C#N)C1(OC)OC (configuration not stated)	HSF1 activator 55 (no result: PHOSPHO1 inh, Lipid droplet)
CCc1ccc(OC(C)C(=O)N(Cc2ccccc2)C2CCS(=O)(=O)C2)cc1 (configuration not stated)	none
COc1ccccc1OCCNC(=O)C1CCN(C(C)=O)CC1	none
C[N+]1=C2CCCCCN2C(O)(c2ccccc2)C1 (configuration not stated)	PHOSPHO1 inh 86.0 (no result: Lipid droplet)
CC(=O)c1cccc(N(CC(=O)NC2CCCCC2)C(=O)CCC(=O)Nc2nc(C)cs2)c1	none
Cc1nc(N2CCN(c3ccccc3)CC2)c2c3c(sc2n1)CCC3	none (no result: CHT inh, HSF1 inh, CHT PAM, Lipid droplet, HSF1 activator)
Cc1ccc(NC(=S)C2=C(O)c3ccccc3N(C)S2(=O)=O)cc1	none
Cc1ccc(C(=O)NC(=C(Cl)Cl)S(=O)(=O)c2ccc(Cl)cc2)cc1	HSF1 activator 185
c1ccc2[nH]c(-c3ccncc3)nc2c1	none
COc1ccc(OC)c(C(C[N+](=O)[O-])c2c(C)cc3ccccn23)c1 (configuration not stated)	HSF1 activator 112.1
Cc1ccc(CNC(=O)CCc2nnc3ccc(NCCCN4CCCC4=O)nn23)cc1	none
CCc1ccccc1NC(=O)c1ccc(NS(C)(=O)=O)cc1	HSF1 inh -56
CCOC(=O)c1cnc2c(C)c(Cl)ccc2c1N1CCOCC1	none (no result: Lipid droplet)
NS(=O)(=O)c1ccc(NC(=S)N2CCN(S(=O)(=O)c3ccc(F)cc3)CC2)cc1	none
Cc1[nH]c2ccccc2c1C(=O)CSC(=S)N(C)C1CCCCC1	none
O=C(NC1CCCCC1)c1sc(=S)n2c1[nH]c(=O)c1ccccc12	PHOSPHO1 inh 76 (no result: Lipid droplet)
Cn1c(-c2nonc2N)nc2ccccc21	HSF1 inh -74
CN(C)c1ccc(C(c2nnnn2C(C)(C)C)N2CCN(C(=O)c3ccco3)CC2)cc1 (configuration not stated)	PHOSPHO1 inh 88.2 (no result: Lipid droplet)
Nc1nc(NCCO)nc(NC2CCCCC2)c1[N+](=O)[O-]	HSF1 inh -69 (no result: Lipid droplet)
N#CCCn1c(SCC(=O)N2CCN(S(=O)(=O)c3ccccc3)CC2)nc2ccccc21	PHOSPHO1 inh 86 (no result: Lipid droplet)
Cc1nc(-c2ccccn2)sc1C(=O)Nc1ccc(F)cc1F	HSF1 activator 70 (no result: Lipid droplet)
O=C(NCCC1=CCCCC1)C1CC(=O)N(C2CCCCCC2)C1 (configuration not stated)	none
Cc1cccc(NC(=O)c2cc3ccccc3o2)c1	HSF1 activator 76
CN(C)C(=O)c1cc(C(=O)c2ccc(Cl)cc2Cl)c[nH]1	none (no result: Lipid droplet)

Assay outcomes: PubChem BioAssay, several laboratories
